Screens: PubChem BioAssay, several laboratories
Rows were chosen to be rich in hits. Some 1% of all compounds tested hit in one or more screens of this group.
GAA850 FXN act: FXN promoter activators, primary screen, cell-based, luciferase luminescence, HEK293 lucGAA850 | HEK293 lucGAA850 FXN promoter luciferase reporter, 24 h; percent of 10 µM SAHA response | activation, % at 6 µM | 0.56% of 360,000 active;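 active = activation above the average of all compounds screened plus 3 SD, cutoff fixed separately per campaign, cut at about 7.5% in these data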;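 also: 0% = DMSO wells and 100% = 10 µM SAHA wells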
GSIS activator: GLuc luminescence reporter in INS-1E cells, primary screen for activators of glucose-dependent secretion of insulin | AID 743287, 2014 | activation, % at 16.6 µM | INS-1E GLuc reporter insulin secretion, 2-3 h | 0.61% of 370,000 active;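 active = lowest replicate activation of at least 40%, so every replicate reaches that level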;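 also: 0% = median of neutral control wells and 100% = median of IBMX positive control wells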
CaV13 FRET inh: Primary screen for inhibitors of IQ motif and Ca2+-dependent inactivation inhibitor domain binding in CACNA1D, Förster resonance energy transfer in living cells, …; HEK cells, CFP/YFP FRET ICDI-IQ, plate reader, 10 min; percent FRET-ratio fall versus neutral wells; inhibition, % at 12.3 µM; 0.098% of 340,000 active;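 active = mean replicate inhibition of at least 30% and at least 1% of replicates passing that level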;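 also: 0% = median of the neutral control wells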
Xi reactivation: activators of inactive X chromosome reactivation, primary screen, imaging, XiGFP fibroblasts, GFP high-content imaging, set 2; XiGFP mouse fibroblasts, % GFP-positive cells imaging, 3 d; cells co-treated with 5-aza-dC sensitizer; scaled so ellipticine positive control = 100%; activation, % at 7.58 µM; 0.055% of 360,000 active; AID 743238, 2013;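 active = mean normalized replicate activation at least 10% and every replicate at or above 10%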;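 also: 0% = median of on-plate neutral control wells and 100% = ellipticine 6 µM median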
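System: XiGFP fibroblasts, SV40-immortalized. Medium: DMEM plus 5-aza-dC sensitizer. Doses: single point. Timing: 3 d treatment, 15 min room-temperature fixation. Control set: ellipticine 6 µM.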
GAA30 counter: GAA30 FXN promoter activators, confirmation, counter-screen for GAA850 frataxin promoter activator project, cell-based, luminescence, HEK293, lucGAA30, triplicate. 66% of 1,900 active. activation, % at 6 µM. AID 588350, 2011. HEK293 lucGAA30 FXN promoter luciferase, 24 h; DMSO = 0%, 5 µM ipriflavone = 100%. shares compounds with GAA850 FXN act;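 active = mean activation above the mean of solvent-only control wells plus 3 SD, cut at about 22% in these data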;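 also: counterscreen of GAA850 promoter hits where activity marks nonselective or luminescence artifacts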
FXN GAA850 conf: FXN GAA850 promoter activators in reporter cells, confirmation, cell-based, luminescence, HEK293 lucGAA850, triplicate. shares compounds with GAA850 FXN act. HEK293 lucGAA850 FXN promoter luciferase reporter, 24 h; 100% = activation by SAHA. activation, % at 6 µM. 86% of 1,900 active;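 active = mean activation above a set limit taken from the primary screen, cut at about 8% in these data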;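 also: 0% = DMSO wells and 100% = 10 µM SAHA wells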
* marks the source's active call; other numbers are inactive results.

For CCc1ccc(NC(=O)c2nc(S(=O)(=O)Cc3ccccc3)ncc2Cl)cc1 the results were GAA850 FXN act -9, GSIS activator 3, CaV13 FRET inh -2 and Xi reactivation 1.
`COc1ccc(-c2csc(N3C(=N)SCC3=O)n2)cc1` gave GAA850 FXN act 10*, CaV13 FRET inh -9, GAA30 counter 96* and FXN GAA850 conf 28*.
Screening N#C/C(=C\c1cccs1)C(=O)Nc1ccccn1 returned GAA850 FXN act 8.9*, GSIS activator -9, CaV13 FRET inh -6, Xi reactivation 0, GAA30 counter 106* and FXN GAA850 conf 34*.
CN(C)C(=O)c1cccc(-c2ccc(C3[C@@H]4CN(S(=O)(=O)c5ccccc5F)C[C@H]3N4)cc2)c1 (some centres not stated) was read as GSIS activator -12 and Xi reactivation 0.
Screening Cc1nnc(Cl)c2nn(-c3ccccc3F)c(C)c12 returned GAA850 FXN act 13*, GSIS activator 26, CaV13 FRET inh -5, Xi reactivation 0, GAA30 counter 8 and FXN GAA850 conf 7.
For Cn1cc([N+](=O)[O-])c(C(=O)Nc2ccc(-c3nc4ccccc4o3)cc2)n1 the results were GAA850 FXN act 8.8*, GSIS activator -4, CaV13 FRET inh -2, Xi reactivation 0, GAA30 counter 93* and FXN GAA850 conf 31*.
O=[N+]([O-])c1nn(-c2ccc3c(c2)OCCO3)n(O)c1=NCc1ccc(F)cc1Cl was read as GAA850 FXN act 9.8*, GSIS activator 8, CaV13 FRET inh -5, Xi reactivation 0, GAA30 counter 91* and FXN GAA850 conf 30*.
`O=C(C1COc2ccccc2O1)N1CCCC1` (configuration not stated) gave GAA850 FXN act -5.
CCCNC(=O)C[C@@H]1CC[C@H]2[C@@H](COc3ccc(NC(=O)NC(C)C)cc3C(=O)N2C)O1 was read as GSIS activator -2 and Xi reactivation 5.
Screening C=CCN(C(=O)c1oc2c(Cl)cc(C)cc2c1C)C1CCS(=O)(=O)C1 (configuration not stated) returned GAA850 FXN act 8.1*, GSIS activator -11, CaV13 FRET inh -6, Xi reactivation 0, GAA30 counter 102* and FXN GAA850 conf 40*.
For Cc1cccc2cc3ccccc3nc12 the results were GAA850 FXN act 1, GSIS activator 5, CaV13 FRET inh -5 and Xi reactivation 0.
`COc1ccc(C(=O)Nc2ccc3c(c2)OC[C@@H](C)N(C(C)=O)C[C@H](C)[C@@H](OC)CN(C)C3=O)cc1` gave GSIS activator 12 and Xi reactivation 0.
`Cc1csc(NC(=O)CSc2ccccc2F)n1` gave GAA850 FXN act 12*, CaV13 FRET inh -2, Xi reactivation 0, GAA30 counter 78* and FXN GAA850 conf 25*.
Screening C[C@@H]1CN([C@H](C)CO)C(=O)c2cccc(NS(=O)(=O)c3ccccc3)c2O[C@H]1CN(C)C(=O)Nc1ccccc1 returned GSIS activator -4 and Xi reactivation -1.
`Clc1nc(-c2cccnc2)nc2scc(-c3ccccc3)c12` gave GAA850 FXN act 8.1*, GSIS activator -6, CaV13 FRET inh 9, Xi reactivation 0, GAA30 counter 97* and FXN GAA850 conf 31*.
Cc1cc(C)c(C#N)c(SCC(=O)c2ccccc2)n1 was read as GAA850 FXN act 1, GSIS activator 3, CaV13 FRET inh -14 and Xi reactivation 0.
CC(C)NC(=O)Nc1ccc2c(c1)C(=O)N([C@@H](C)CO)C[C@H](C)[C@H](CN(C)Cc1ccccc1)O2 was read as GSIS activator 22 and Xi reactivation 0.
